Experiments:
[1] = target: T1, Mitogen-activated protein kinase 14 (Homo sapiens, UniProt Q16539); assay: Inhibition of NanoBRET kinase tracer K4 binding to full-length human C-terminal NanoLuc-tagged p38alpha MAPK expressed in HEK293T cells incubated for 2 hrs by NanoBRET NanoGlo substrate based NanoBRET assay; type: cell-based, HEK-293T
Outline: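 Cellular reporter-displacement NanoBRET format, run in intact cells where the competing substrate ATP is present at cellular concentrations. The result is reported as an IC50.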

[2] = target: T1, Mitogen-activated protein kinase 14; assay: Inhibition of p38alpha MAPK (unknown origin) assessed as target residence time using ATF2 as substrate preincubated for 1 hr followed by jump dilution in presence of substrate and measured every 3 mins for 4 hrs by TR-FRET assay
[3] = target: T1, Mitogen-activated protein kinase 14; assay: Inhibition of p38alpha MAPK in human whole blood assessed as reduction in LPS-induced TNFalpha production preincubated for 2.5 hrs followed by LPS stimulation by ELISA; type: tissue-based
[4] = target: T1, Mitogen-activated protein kinase 14; assay: Inhibition of recombinant human full-length N-terminal GST-tagged p38alpha MAPK expressed in baculovirus infected Sf9 insect cells using p38 peptide as substrate preincubated for 15 mins followed by substrate addition and measured after 60 mins by ADP-glo assay
[5] = Stability of the compound in human liver microsomes at 100 uM measured after 180 mins in presence of NADPH generating system by LC-MS/MS analysis; type: ADME, Microsome; conditions: 3 h
[6] = Drug metabolism in human liver microsomes assessed as oxidation at 100 uM measured after 180 mins in presence of NADPH generating system by LC-MS/MS analysis; type: ADME, Microsome; conditions: 3 h

T1 sequence (Q16539 whole entry): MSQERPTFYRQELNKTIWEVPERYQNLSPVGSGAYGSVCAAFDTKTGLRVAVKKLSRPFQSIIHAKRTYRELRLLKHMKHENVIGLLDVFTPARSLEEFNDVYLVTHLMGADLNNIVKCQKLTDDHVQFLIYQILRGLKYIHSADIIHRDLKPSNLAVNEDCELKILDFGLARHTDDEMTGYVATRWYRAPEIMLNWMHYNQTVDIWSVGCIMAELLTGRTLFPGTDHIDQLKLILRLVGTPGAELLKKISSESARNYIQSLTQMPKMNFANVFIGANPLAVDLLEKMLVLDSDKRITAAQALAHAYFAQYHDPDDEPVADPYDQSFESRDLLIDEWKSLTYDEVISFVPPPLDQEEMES

Row | IC50 [1] [nM] | TIME [2] [h] | IC50 [3] [nM] | IC50 [4] [nM] | Stability [5] | Drug metabolism [6] | SMILES
1 | 30.4 | 0.281 | 490 | 16 | – | – | O=C(NCCN1CCOCC1)c1ccc2c(c1)C(=O)c1ccc(Nc3ccc(F)c(/C=N/NC(=O)c4ccc[se]4)c3)cc1CC2
2 | – | 0.207 | 43 | 12 | – | – | O=C(NCCN1CCOCC1)c1ccc2c(c1)C(=O)c1ccc(Nc3ccc(F)c(NC(=O)c4cccs4)c3)cc1CC2
3 | – | 0.0244 | – | – | – | – | O=C1c2ccc(Nc3ccc(F)cc3F)cc2CCc2ccc(OC[C@H](O)CO)cc21
4 | 15.5 | 0.372 | 276 | 29.7 | – | – | O=C(NCCN1CCOCC1)c1ccc2c(c1)C(=O)c1ccc(Nc3ccc(F)c(/C=N/NC(=O)c4cccs4)c3)cc1CC2
5 | 6.3 | 0.231 | 47 | 19.7 | Stable | Metabolite_Notdetected | O=C(NCCN1CCOCC1)c1ccc2c(c1)C(=O)c1ccc(Nc3ccc(F)c(/C=N/NC(=O)c4ccccc4)c3)cc1CC2
6 | – | 0.0511 | – | – | – | – | O=C(NCCN1CCOCC1)c1ccc2c(c1)C(=O)c1ccc(Nc3ccc(F)c(NC(=O)c4ccccc4)c3)cc1CC2
7 | 4.9 | 0.443 | 101 | 24.6 | – | Metabolite_Notdetected | O=C(NCCN1CCOCC1)c1ccc2c(c1)C(=O)c1ccc(Nc3ccc(F)c(NC(=O)c4ccc[se]4)c3)cc1CC2

Reference: ChEMBL document CHEMBL4616669, “Bioisosteric Replacement of Arylamide-Linked Spine Residues with N-Acylhydrazones and Selenophenes as a Design Strategy to Novel Dibenzosuberone Derivatives as Type I 1/2 p38α MAP Kinase Inhibitors” (J Med Chem, 2020)
